Here are results for five compounds from PubChem BioAssay AID624038 (The Scripps Research Institute Molecular Screening Center, 2012).

Hit rate of the full screen: of about 360,000 compounds, about 1,100 (0.31%) were called active. This is one part of a sample in which actives are shown more often than they occur. A number with no mark means an inactive call.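 Rule for the calls: active = activation above the run cutoff, the mean activation of all test compounds plus 3 SD (cut at about 18% in these data); inactive = the rest.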

For this assay, the target named is Muscarinic acetylcholine receptor M5 (Homo sapiens) (UniProt P08912). The assay can be described thus: CHRM5 PAMs potentiating acetylcholine calcium signal – CHO-K1 cells, Fluo-8 calcium fluorescence, primary screen (AID 624038). The note with it: CHO-K1 hM5, Fluo-8 calcium, ACh EC20 PAM; at 3 µM; stronger effect = higher value; 0% = ACh EC20, 100% = ACh EC100. The gist of the method: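 Assay system: CHO-K1 hM5 cells / Incubation: Fluo-8 loading 80 min at 37 °C plus 30 min room temperature / Technique: Fluo-8 calcium dye fluorescence, kinetic read / Repeats: single replicate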
Muscarinic acetylcholine receptor M5 (Homo sapiens), sequence (P08912 whole entry, looked up): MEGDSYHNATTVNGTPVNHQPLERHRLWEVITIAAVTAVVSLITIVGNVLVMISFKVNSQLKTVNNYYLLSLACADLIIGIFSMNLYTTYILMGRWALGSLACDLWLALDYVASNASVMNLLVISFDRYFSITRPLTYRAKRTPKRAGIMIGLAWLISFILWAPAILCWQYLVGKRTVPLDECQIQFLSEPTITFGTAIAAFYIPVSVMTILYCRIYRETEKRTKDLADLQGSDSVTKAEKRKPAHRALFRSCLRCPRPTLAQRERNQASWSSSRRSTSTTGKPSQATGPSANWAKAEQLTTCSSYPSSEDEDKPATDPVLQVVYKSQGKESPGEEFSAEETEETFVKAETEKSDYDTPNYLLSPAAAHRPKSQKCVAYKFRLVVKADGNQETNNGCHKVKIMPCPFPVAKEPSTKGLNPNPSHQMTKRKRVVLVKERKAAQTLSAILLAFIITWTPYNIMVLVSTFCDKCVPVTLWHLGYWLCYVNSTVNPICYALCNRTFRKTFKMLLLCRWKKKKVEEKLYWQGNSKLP
Turning to `CC=C(C)C(=O)OC1CCN2CC=C(COC(=O)C(O)(C(C)OC)C(C)(C)O)C12` (stereo not given), the activation was 19.2% (active).

For `CCOP(=S)(OCC)SCOC(=O)NCC(=O)OC`, the activation is 0.05%.

Regarding `COc1ccc(-n2c(-c3ccccc3)nc3ccccc3c2=O)cc1`, the activation was 14.8%.

With `O=[N+]([O-])c1cnc2ccc3ccccc3c2c1`, the activation is 3.69%.

Regarding `COC(=O)CN(CCCl)P1(=O)OCCCN1CCCl` (stereo not given), the activation was -10.4%.
